In ChEMBL document CHEMBL4627393, “Discovery of Potent, Selective, and State-Dependent NaV1.7 Inhibitors with Robust Oral Efficacy in Pain Models: Structure-Activity Relationship and Optimization of Chroman and Indane Aryl Sulfonamides” (J Med Chem, 2020):

What was measured:
[1] = Lipophilicity, log D of the compound; assay type: physicochemical; settings: octanol/water
[2] = Metabolic stability in mouse liver microsomes assessed as metabolic rate at 1 uM preincubated for 5 mins followed by NADPH addition and measured up to 30 mins by LC/MS-MS analysis; assay type: ADME, Microsome; settings: 0.5 h
[3] = Metabolic stability in rat liver microsomes assessed as metabolic rate at 1 uM preincubated for 5 mins followed by NADPH addition and measured up to 30 mins by LC/MS-MS analysis; assay type: ADME, Microsome; settings: 0.5 h
[4] = Metabolic stability in human liver microsomes assessed as metabolic rate at 1 uM preincubated for 5 mins followed by NADPH addition and measured up to 30 mins by LC/MS-MS analysis; assay type: ADME, Microsome; settings: 0.5 h
[5] = Cmax in BALB/c mouse at 1 mg/kg, iv measured upto 24 hrs by LC/MS-MS analysis; assay type: ADME, organism-based; set-up: dose 1 mg/kg, route intravenous; settings: in vivo
[6] = AUClast in BALB/c mouse at 1 mg/kg, iv measured upto 24 hrs by LC/MS-MS analysis; assay type: ADME, organism-based; set-up: time < 24 hr, dose 1 mg/kg, route intravenous; settings: in vivo
[7] = Half life in BALB/c mouse at 1 mg/kg, iv measured upto 24 hrs by LC/MS-MS analysis; assay type: ADME, organism-based; settings: in vivo
[8] = Clearance in BALB/c mouse at 1 mg/kg, iv measured upto 24 hrs by LC/MS-MS analysis; assay type: ADME, organism-based; settings: in vivo
[9] = Volume of distribution at steady state in BALB/c mouse at 1 mg/kg, iv measured upto 24 hrs by LC/MS-MS analysis; assay type: ADME, organism-based; settings: in vivo, read-out: Vdss
Summary of the method: (§1)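 Pharmacokinetics were run with an IV dose of 1 mg/kg and a PO dose of 10 mg/kg. Parameters reported were AUClast, Cmax, CL, T1/2, Vss and %F.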

[10] = Cmax in BALB/c mouse at 10 mg/kg, po measured upto 24 hrs by LC/MS-MS analysis; assay type: ADME, organism-based; set-up: dose 10 mg/kg, route oral; settings: in vivo
[11] = AUClast in BALB/c mouse at 10 mg/kg, po measured upto 24 hrs by LC/MS-MS analysis; assay type: ADME, organism-based; set-up: dose 10 mg/kg, time < 24 hr, route oral; settings: in vivo
[12] = Oral bioavailability in BALB/c mouse at 10 mg/kg measured upto 24 hrs by LC/MS-MS analysis; assay type: ADME, organism-based; settings: in vivo; summary of the method: as §1

## Cc1nc(-c2cc(C(F)(F)F)ccc2[C@H]2CCOc3cc(S(=O)(=O)Nc4nccs4)ccc32)co1
[1]
  logD: 2.9

## Cc1nc(-c2cc(C(F)(F)F)ccc2[C@@H]2CCOc3cc(S(=O)(=O)Nc4nccs4)ccc32)co1
[1]
  logD: 2.9

## Cc1ccc(-c2cc(C(F)(F)F)ccc2[C@H]2CCOc3cc(S(=O)(=O)Nc4ncc(F)cn4)ccc32)cn1
[1]
  logD: 2.5

## O=S(=O)(Nc1nccs1)c1ccc2c(c1)OCC[C@H]2c1ccc(C(F)(F)F)cc1-c1nccs1
[1]
  logD: 3.3

## Cn1nccc1-c1cc(C(F)(F)F)ccc1[C@H]1CCOc2cc(S(=O)(=O)Nc3ccc(F)cn3)ccc21
[1]
  logD: 3.8

## Cc1nc(-c2cc(C(F)(F)F)ccc2[C@H]2CCOc3cc(S(=O)(=O)Nc4cccc(F)n4)ccc32)co1
[1]
  logD: 4

## O=S(=O)(Nc1ncccn1)c1ccc2c(c1)CC[C@@H]2c1ccc(C(F)(F)F)cc1N1CCOCC1
[1]
  logD: 2.9

## O=S(=O)(Nc1nccs1)c1ccc2c(c1)OCC[C@H]2c1ccc(C(F)(F)F)cc1-n1ccnn1
[1]
  logD: 2.3

## Cn1nccc1-c1cc(C(F)(F)F)ccc1[C@H]1CCOc2cc(S(=O)(=O)Nc3nccs3)ccc21
[1]
  logD: 2.2
[2]
  Drug metabolism: 0.1 nmol/min/mg
[3]
  Drug metabolism: 0.04 nmol/min/mg
[4]
  Drug metabolism: 0.05 nmol/min/mg
[5]
  Cmax: 1300 nM
[6]
  AUC(0-t) at 24 h: 2.2 µM·h
[7]
  half-life: 2 h
[8]
  clearance: 14 mL/min/kg
[9]
  Vd: 2.2 L/kg
[10]
  Cmax: 6000 nM
[11]
  AUC(0-t) at 24 h: 15 µM·h
[12]
  bioavailability: 68%

## O=S(=O)(Nc1cccc(F)n1)c1ccc2c(c1)OCC[C@@H]2c1ccc(C(F)(F)F)cc1N1CCOCC1
[1]
  logD: 4.1

## Cn1nccc1-c1cc(C(F)(F)F)ccc1[C@H]1CCOc2cc(S(=O)(=O)Nc3cnccn3)ccc21
[1]
  logD: 1.8

## O=S(=O)(Nc1ncccn1)c1ccc2c(c1)OCC[C@@H]2c1ccc(C(F)(F)F)cc1-c1ccc(F)cn1
[1]
  logD: 2.9

## O=S(=O)(Nc1nccs1)c1ccc2c(c1)OCC[C@@H]2c1ccc(C(F)(F)F)cc1-c1nccs1
[1]
  logD: 3.3

## Cc1nc(-c2cc(C(F)(F)F)ccc2[C@H]2CCOc3cc(S(=O)(=O)Nc4ncccn4)ccc32)co1
[1]
  logD: 2.8

## O=S(=O)(Nc1nccs1)c1ccc2c(c1)OCC[C@@H]2c1ccc(C(F)(F)F)cc1N1CCNCC1
[1]
  logD: 1.4

## CN1CCN(c2cc(C(F)(F)F)ccc2[C@H]2CCOc3cc(S(=O)(=O)Nc4nccs4)ccc32)CC1
[1]
  logD: 2.1

## Cc1ccc(-c2cc(C(F)(F)F)ccc2[C@H]2CCOc3cc(S(=O)(=O)Nc4ccncn4)ccc32)cn1
[1]
  logD: 3

## O=S(=O)(Nc1ccncn1)c1ccc2c(c1)OCC[C@@H]2c1ccc(C(F)(F)F)cc1N1CCOCC1
[1]
  logD: 2

## Cn1nccc1-c1cc(C(F)(F)F)ccc1[C@H]1CCOc2cc(S(=O)(=O)Nc3ncc(F)cn3)ccc21
[1]
  logD: 2.5

## O=C1COCCN1c1cc(C(F)(F)F)ccc1[C@H]1CCOc2cc(S(=O)(=O)Nc3nccs3)ccc21
[1]
  logD: 1.8

## O=S(=O)(Nc1nccs1)c1ccc2c(c1)OCC[C@@H]2c1ccc(C(F)(F)F)cc1-n1ccnn1
[1]
  logD: 2.3
[2]
  Drug metabolism: 0.02 nmol/min/mg
[3]
  Drug metabolism: 0.02 nmol/min/mg
[4]
  Drug metabolism: 0.02 nmol/min/mg
[5]
  Cmax: 2200 nM
[6]
  AUC(0-t) at 24 h: 0.9 µM·h
[7]
  half-life: 0.4 h
[8]
  clearance: 37 mL/min/kg
[9]
  Vd: 1 L/kg
[10]
  Cmax: 3000 nM
[11]
  AUC(0-t) at 24 h: 7.1 µM·h
[12]
  bioavailability: 79%
